Screening results: PubChem BioAssay, several laboratories
MC4R antagonist: MC4R antagonists of cAMP signaling, primary screen, cell-based, TR-FRET, antagonist arm of biased-ligand search; Melanocortin receptor 4 (Homo sapiens), P32245; MC4R-expressing cells, MTII-stimulated cAMP, LANCE TR-FRET; inhibition, % at 6.5 µM; actives 0.48% (n = 360,000);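 active means inhibition above its plate's cutoff, the mean of tested wells on that plate plus 3 SD, cut at about 29% in these data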
Target sequence (P32245 whole entry, looked up): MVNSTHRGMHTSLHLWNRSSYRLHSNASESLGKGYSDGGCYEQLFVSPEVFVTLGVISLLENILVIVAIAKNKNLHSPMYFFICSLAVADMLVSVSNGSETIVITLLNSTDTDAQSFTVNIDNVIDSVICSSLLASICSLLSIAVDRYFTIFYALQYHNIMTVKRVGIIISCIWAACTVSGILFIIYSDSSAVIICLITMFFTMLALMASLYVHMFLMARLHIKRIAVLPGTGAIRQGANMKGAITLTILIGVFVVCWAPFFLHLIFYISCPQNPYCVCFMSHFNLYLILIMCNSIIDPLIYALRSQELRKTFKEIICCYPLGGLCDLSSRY
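System – human MC4R-expressing U2OS cells · Also added – Melanotan II · Dosing – one concentration, 6.5 µM nominal · Timing – 30-min compound, 1-h challenge, 1-h detection, room temperature · Measured by – Eu-cAMP/anti-cAMP TR-FRET, emission 671 nm · Replicates – singlicate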
MC4R ag barr: MC4R agonists recruiting beta-arrestin, primary screen, cell-based, luminescence, agonist arm of biased-ligand search | activation, % at 8.9 µM | U2OS MC4R beta-arrestin complementation; percent of melanotan II response, DMSO zero | Melanocortin receptor 4 (Homo sapiens), P32245 | actives 0.98% (n = 360,000) | AID 540308, 2011;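 active means activation above a per-plate cutoff, the mean activation of sample wells on that plate plus 3 SD, cut at about 8% in these data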
Myeloid diff 2: induction of myeloid progenitor differentiation, primary screen, cell-based, flow cytometry, MLPCN library; ER-HoxA9 myeloid progenitors, lysozyme-GFP differentiation; calls only at 10 µM; actives 1% (n = 360,000); AID 624256, 2012;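 active means normalized GFP-positive differentiation at or above the plate's own cutoff, the solvent-only control mean plus 3 SD; inconclusive means no clear call, values can overlap the other calls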;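 further: cells exposed to compound for four days before flow analysis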
Granule exo inh: LAMP-1 surface exposure blockers, TALL-104 cells – cell-based, flow cytometry, MLPCN library, primary screen; TALL-104 LAMP-1 surface exposure; cells stimulated with thapsigargin and PMA; inhibition, % at 10 µM; actives 0.66% (n = 360,000);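 active means inhibition above about 55%, limit read from the data; inconclusive means no clear call, values can overlap the other calls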
EBI2 antag: EBI2 receptor antagonists, beta-arrestin recruitment, primary screen, cell-based, luminescence, 7a,25-OHC stimulation, uHTS; AID 651636, 2012; 7a,25-OHC stimulated; G-protein coupled receptor 183 (Homo sapiens), P32249; actives 0.81% (n = 360,000); inhibition, % at 5 µM; in the data active means inhibition above about 38%;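 further: enzyme fragment complementation signal reports receptor beta-arrestin coupling in cells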
Target sequence (P32249 whole entry, looked up, the tested form may be a part): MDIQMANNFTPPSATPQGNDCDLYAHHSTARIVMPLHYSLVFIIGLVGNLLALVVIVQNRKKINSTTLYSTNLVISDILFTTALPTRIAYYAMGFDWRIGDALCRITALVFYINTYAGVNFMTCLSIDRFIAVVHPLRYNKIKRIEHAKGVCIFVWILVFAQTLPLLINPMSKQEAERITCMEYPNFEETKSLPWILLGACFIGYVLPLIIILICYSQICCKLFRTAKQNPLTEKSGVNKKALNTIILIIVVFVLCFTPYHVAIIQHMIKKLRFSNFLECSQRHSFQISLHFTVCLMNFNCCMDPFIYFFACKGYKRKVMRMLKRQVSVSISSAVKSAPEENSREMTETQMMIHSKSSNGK
MC4R barr conf: MC4R beta-arrestin agonists, retest, confirmation, cell-based, luminescence, U2OS. U2OS MC4R beta-arrestin recruitment; scaled DMSO 0%, Melanotan II 100%. actives 31% (n = 2,400). activation, % at 8.9 µM. AID 602192, 2012. shares compounds with MC4R ag barr;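 active means mean activation across replicates above the hit cutoff set in the earlier primary screen, cut at about 8% in these data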
MOR DOR agonist: agonists of MOR-DOR heterodimerization, counter-screen for MC4R biased agonist project, cell-based, luminescence; U2OS PathHunter beta-arrestin, beta-gal luminescence; percent of deltorphin B response, DMSO zero; actives 5.8% (n = 2,400); activation, % at 9.2 µM; shares compounds with MC4R ag barr;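 active means mean activation across replicates exceeds the hit threshold derived in the earlier primary screen, cut at about 18% in these data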
Each line names hits and unclear results; the compound was inactive in the other large screens (follow-up assays come after a bar, where shown). The list is not random: actives were taken first. Their share in the collection is about 3.7%.

COc1ccc(-c2ccc3oc(-c4ccc(OC)cc4)c(C#CCCO)c3c2)cc1	MC4R ag barr 11 | MC4R barr conf inactive | MOR DOR agonist inactive
Cc1ccc2c(c1)/C(=C/c1ccc(F)cc1)C(=O)N2	none
Cc1ccc2cc3c(NC(=O)c4ccco4)nn(CC(C)C)c3nc2c1	MC4R ag barr 13 (no result: Myeloid diff 2) | MC4R barr conf inactive | MOR DOR agonist inactive
O=C(OCC(=O)N1N=C(c2ccc(Cl)cc2)CC1c1ccco1)c1ccco1 (centres undefined)	none
N#CCS(=O)(=O)c1ccccc1	none
O=C(CSc1n[nH]c(-c2ccccc2)n1)Nc1ccc(N2CCOCC2)cc1	none
O=C(CCCc1nc2ccccc2s1)Nc1ccccc1	none
CC(C)[C@H](NC(=O)Cc1ccccc1)C(=O)OCc1cc(=O)n2c(n1)sc1ccccc12	MC4R ag barr 14 | MC4R barr conf inactive | MOR DOR agonist inactive
Cc1nn(CC(=O)NCc2cccc3ccccc23)c(=O)c2ccccc12	MC4R ag barr 19 | MC4R barr conf inactive | MOR DOR agonist inactive
O=C(CCN1C(=O)/C(=C/c2ccccc2)SC1=S)Nc1cccnc1	MC4R ag barr 11.2 | MC4R barr conf inactive | MOR DOR agonist inactive
CCOc1cccc2sc(N(CCCN(C)C)C(=O)c3ccc(S(=O)(=O)N(C)Cc4ccccc4)cc3)nc12	none
O=S(=O)(CC(CN1CCOCC1)N1CCOCC1)c1ccccc1 (centres undefined)	MC4R ag barr 9.6 | MC4R barr conf inactive | MOR DOR agonist inactive
Cc1cc(Cl)nc(-c2ccccc2)n1	none
COc1ccc(-c2nsc(SCC(=O)Nc3ccc4c(c3)OCO4)n2)cc1	MC4R ag barr 12.4 | MC4R barr conf inactive | MOR DOR agonist inactive
COc1ccccc1NC(=O)Nc1cc(C(C)C)ccc1C	MC4R ag barr 18.9 | MC4R barr conf inactive | MOR DOR agonist inactive
COc1cc(C(=O)OCC(=O)NC(N)=O)cc(CN2C(=O)c3ccccc3C2=O)c1OC	none
CC1=C(C(=O)N2CCCCCC2)CC(CC(=O)NCCc2ccccn2)C(=O)N1CCC1=CCCCC1 (centres undefined)	none (no result: MC4R antagonist, MC4R ag barr)
N#C/C(C(=O)NCc1ccccc1)=C1/SC(Cc2ccc(Cl)cc2)C(=O)N1c1ccccc1 (centres undefined)	none
CC(C)C[C@H]1CN=C(Nc2ccccc2)N1CCCC1CCCC1	none
CCc1ccc(CCC(=O)Nc2ncc(Cc3ccccc3Cl)s2)o1	MC4R ag barr 18, Myeloid diff 2 inconclusive | MC4R barr conf 25 | MOR DOR agonist inactive
Cc1nc(NC(=O)c2ccco2)sc1-c1csc(Nc2ccc(Cl)cc2)n1	MC4R ag barr 10 | MC4R barr conf 9.1 | MOR DOR agonist inactive
CCO[C@@H]1OC(C(=O)NC2CC2)=C[C@H](c2c[nH]c3ccccc23)[C@H]1CCCO	none
COc1cc(OC)cc(-c2c(-c3cccs3)c3cc(-c4ccc(C(N)=O)cc4)ccc3n2C)c1	MC4R ag barr 16.4 | MC4R barr conf 10.8 | MOR DOR agonist inactive
COc1ccc(OCc2n(CC(=O)OC3CC(C)CCC3C(C)C)c3ccccc3[n+]2C)cc1 (centres undefined)	MC4R ag barr 38, Granule exo inh 64 | MC4R barr conf 11 | MOR DOR agonist inactive
O=C(NC(=S)Nc1ccccc1O)c1ccc(-c2ccc(Cl)cc2)o1	MC4R ag barr 30.5 | MC4R barr conf inactive | MOR DOR agonist inactive
O=C1C=C(c2ccc(-c3ccccc3)c(F)c2)C[C@@H](c2ccc(Cl)cc2)C1	none
CCOC(=O)CNC(=O)c1cc(-c2ccccn2)nc2c(C)c(Cl)ccc12	MC4R ag barr 29.8 | MC4R barr conf inactive | MOR DOR agonist inactive
CCOc1ccc(-n2cnnn2)cc1S(=O)(=O)NCc1ccccc1	MC4R ag barr 16 | MC4R barr conf inactive | MOR DOR agonist inactive
O=C(NC1CCCCC1)C(c1ccc(-c2ccccc2)cc1)n1c(=O)c(-c2ccco2)nc2ccccc21 (centres undefined)	none (no result: MC4R antagonist, MC4R ag barr)
COc1ccc(NC(=O)c2cc(-c3cc(C)c(C)cc3O)n[nH]2)c(OC)c1	MC4R ag barr 14.8 | MC4R barr conf inactive | MOR DOR agonist inactive
COc1ccc(C#Cc2c(-c3ccc(OC)cc3)oc3ccc(-c4ccc(OC)cc4)cc23)cc1	none
O=C(Nc1cc(N2CCOCC2)ncn1)Nc1cccc2ccccc12	MC4R ag barr 21.6 | MC4R barr conf inactive | MOR DOR agonist inactive
COc1cccc(-c2sc3ccccc3c2-c2ccc(OCCN(C)C)cc2)c1	MC4R ag barr 29.2 | MC4R barr conf 56.3 | MOR DOR agonist inactive
COc1ccc(Cn2c(C)c(C)c(C#N)c2NC(=O)Nc2ccc(Cl)cc2)cc1	MC4R ag barr 12.7 | MC4R barr conf inactive | MOR DOR agonist inactive
CCOc1ccccc1/C=N/NC(=O)Cc1csc(Nc2cccc(C(F)(F)F)c2)n1	none (no result: Myeloid diff 2)
NC(=O)c1ccc[n+](CC(=O)c2ccc(Br)cc2)c1	none
C[C@H](CO)N1C[C@H](C)[C@H](CN(C)S(=O)(=O)c2ccc(Cl)cc2)OCc2cnnn2CCCC1=O	none
COC(=O)C1CN(C(=O)COc2ccccc2)c2ccccc2O1 (centres undefined)	none
CC1(C2CCCC2)NC(=O)NC1=O (centres undefined)	none
CCOC(=O)CC1C(=O)NCCN1C(=O)c1cccc(OC)c1 (centres undefined)	none
O=C(Cc1ccc(Cl)cc1)Nc1ccc(-c2nnc(-c3ccco3)o2)cc1	MC4R ag barr 12 | MC4R barr conf 13 | MOR DOR agonist inactive
Cc1cc(NC(=O)CCSc2ccccc2)no1	none
COC(=O)c1ccc(CNC(=O)COC(=O)C2CC3C=CC2C3)cc1 (centres undefined)	none
Cc1ccc(SCC(=O)Nc2ccc(-c3nnc(-c4ccco4)o3)cc2)cc1	MC4R ag barr 18 | MC4R barr conf 9.1 | MOR DOR agonist inactive
O=C(CSCc1ccc(Cl)cc1)Nc1ccc(-c2nnc(-c3ccccc3)o2)cc1	MC4R ag barr 9.9 | MC4R barr conf inactive | MOR DOR agonist inactive
